Measured values taken from ChEMBL document CHEMBL4513216, “Probing the Open Global Health Chemical Diversity Library for Multistage-Active Starting Points for Next-Generation Antimalarials” (ACS Infect Dis, 2020).

experiment: Toxicity liver stage against HepG2, at 10uM; type: cell-based; design: test concentration 10 uM, cell line HepG2-A16-CD81EGFP; settings: human, HepG2-A16-CD81EGFP cells; read-out: INHIBITION
Method in brief: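 Uninfected HepG2-A16-CD81EGFP cells, 3 × 10^3 per well, 1536-well, plated on prespotted compound at 10 μM final, parasite-free screening media added to match infected plates; puromycin 10 μM positive, DMSO 0.5% negative; run in parallel with 48 h PbLuc assay at 37 °C, 5% CO2; viability by CellTiter-Glo luminescence, normalized to controls.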

| SMILES | cytotoxicity at 10 µM |
| --- | --- |
| Cn1c(CN2CCCCCC2)cc(=O)c(O)c1CN1CCCC1 | 13.9% |
| Cc1nn(C)c(C)c1S(=O)(=O)NCCn1ccc(-c2cccs2)n1 | -3.53% |
| CNC(=O)NC1CC2(CCNCC2)c2ccc(C)cc21 (stereo not given) | -4.97% |
| O=C(c1ccnnc1)N1CC[C@H]2[C@H]1CCN2S(=O)(=O)C1CC1 | -143% |
| COCC(=O)N1CCC2(CC(=O)N(c3cccc(F)c3)C2)C1 (stereo not given) | -156% |
| Cn1cc(C2CC(=O)NC23CCN(C(=O)NC2CC2)CC3)cn1 (stereo not given) | 4.97% |
| Cc1ccc(CN2CC[C@H]3C[C@@H](c4nc(C5CC5)cs4)O[C@@H]3C2)o1 | -4.29% |
| CCOC(=O)CNC(=O)N1CCN(c2ncccn2)CC1 | 10.6% |
| NC(=O)c1cc2c(nc1N)CCN(C(=O)C1CCCCC1)C2 | -21.8% |
| O[C@H]1CN(CCOc2ccc(F)cc2)CC[C@@]12CCCO2 | -28.8% |
| Cc1occc1-c1nc(NC2CCCC2)ncc1-c1ccccn1 | -20.9% |
| CN(C)S(=O)(=O)NC(=O)CC(c1ccccc1)C(F)(F)F (stereo not given) | -39.5% |
| CCNC(=O)c1cnc(Sc2nccn2C)c(Cl)c1 | -49.2% |
| COCCNc1nc(-c2ccc(S(=O)(=O)N3CCCCCC3)cc2)cs1 | -32.7% |
| CC(C)CC(=O)N(C)Cc1nc(C(F)(F)F)cs1 | 8.32% |
| CC(C)NC(=O)CCNC(=O)CCc1cc(Cl)cs1 | -2.59% |
| Cc1nc2c(C#N)cnn2c(C)c1CCC(=O)N(C)C(C)C(C)C (stereo not given) | -43.7% |
| CCOc1ccc(CNC(=O)N(C)CC(C)(C)O)cc1C | 4.3% |
| Cc1ccnc(C(NC(=O)c2sc(C)nc2C)C2CC2)n1 (stereo not given) | -11% |
| CC1CCN(CCCNC(=O)Nc2cc3c(cc2Br)OCCO3)CC1 | -3.11% |
| CN1CCN(Cc2ccccc2CNC(=O)c2cc(Cl)ccc2F)CC1 | 9.61% |
| CC(C)N1CCC(Nc2ccn(CCC#N)n2)C1=O (stereo not given) | 15.7% |
| COc1ccc2cc(CNc3c(C)nn(C(C)C)c3C)ccc2c1 | -56.6% |

| SMILES | cytotoxicity at 10 µM |
| --- | --- |
| c1coc(CNCC2Cn3nncc3CO2)c1 (stereo not given) | -92.5% |
| CC(C)[C@@H]1CN(C(=O)NCc2ccco2)C[C@H]1NS(=O)(=O)N(C)C | 6.14% |
| Cc1cc(C)nc(NC2CC(=O)N(C)C2)n1 (stereo not given) | 8.61% |
| Cc1ccc(CNC(=O)c2cc(Cn3ccnc3C(C)C)[nH]n2)o1 | 3.42% |
| Cn1ncc2c(NC3CCCN(C(=O)C4CC4)C3)nc(C(C)(C)C)nc21 (stereo not given) | 12% |
| Cc1cccc(N2CCC(N3CCCC4(CNC(=O)O4)C3)CC2)c1C (stereo not given) | -6.67% |
| O=C(C1CCC1)N1CCC(C(=O)N2CCC(c3ccc(F)cc3)C2)CC1 (stereo not given) | -39.8% |
| Cc1ccccc1N1CCN(c2ccncn2)C(C)C1 (stereo not given) | 22.6% |
| CCOc1cc(CNCc2cnc(C)cn2)c(Cl)cc1OC(C)C | 4.86% |
| COc1ccc(C(=O)C2CCCN(c3cc(C#N)ccn3)C2)cc1F (stereo not given) | -0.0739% |
| O=C(O)CCn1ccc2c(nnc3c(-c4ccc(F)cc4)cnn32)c1=O | 4.01% |
| O=C1CC(NCc2ccncc2)CN1Cc1cccc(F)c1 (stereo not given) | -7.12% |
| COc1cccc(N2CCN(CC(O)c3cc(C)sc3C)CC2)c1 (stereo not given) | 2.24% |
| Cc1nc(C)n(CC2CCCN2Cc2ncc(C(C)(C)C)o2)n1 (stereo not given) | -5.53% |
| CCOc1ccccc1CNC(=O)N1CCC(n2cncn2)CC1 | -0.819% |
| Cc1ncsc1C(=O)NCCSCc1cccs1 | -2.11% |
| COC(=O)c1ccc(N2CCN(C(=O)c3cnn(C)c3)C(C)C2)cc1 (stereo not given) | -11.5% |
| COc1cc(C(=O)Nc2nc(C)no2)ccc1C | -8.39% |
| Cc1ccsc1C(=O)N1CCc2ncc(CN(C)C)n2CC1 | -101% |
| CC1COC2(CCN(C(=O)Cc3ccncc3)CC2)C1 (stereo not given) | -105% |
| COc1ccc(C[C@H]2CN(Cc3ccoc3)CC[C@H]2OC)cc1 | 8.44% |
| O=C(c1cocn1)N1C[C@@H]2CN(Cc3ccco3)CCO[C@@H]2C1 | 5.24% |
